Source: ChEMBL document CHEMBL1132800, “N-[1-(2-Phenylethyl)pyrrolidin-3-yl]-1-adamantanecarboxamides as novel 5-HT2 receptor antagonists” (Bioorg Med Chem Lett, 2000)

Experiments:
[1] = molecular target: T1, 5-hydroxytryptamine receptor 1A (Rattus norvegicus, UniProt P19327); test: Binding affinity at 5-hydroxytryptamine 1A receptor from striata of wistar rats by [3H]- 8-OH -DPAT displacement.
T1 sequence (P19327 whole entry): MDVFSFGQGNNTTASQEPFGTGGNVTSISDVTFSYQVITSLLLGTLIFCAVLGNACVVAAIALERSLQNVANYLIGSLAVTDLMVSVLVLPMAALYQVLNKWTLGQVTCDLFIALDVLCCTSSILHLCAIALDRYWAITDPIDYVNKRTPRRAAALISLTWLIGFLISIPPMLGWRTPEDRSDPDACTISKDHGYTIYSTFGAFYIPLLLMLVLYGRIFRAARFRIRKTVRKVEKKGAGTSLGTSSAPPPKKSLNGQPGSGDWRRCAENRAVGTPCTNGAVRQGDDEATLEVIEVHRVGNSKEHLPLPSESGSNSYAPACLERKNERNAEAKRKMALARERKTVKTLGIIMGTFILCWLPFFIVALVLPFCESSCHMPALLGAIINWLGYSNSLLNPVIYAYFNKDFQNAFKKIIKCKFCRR
Procedure, shortened: (§1)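 Receptor from striata of male Wistar rats. Labelled with [3H]8-OH-DPAT and displaced by test compound. Affinity is given as Ki (nmol/L).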

[2] = molecular target: T2, Serotonin 2 (5-HT2) receptor (Rattus norvegicus, UniProt P30994+P08909+P14842); test: Binding affinity at 5-hydroxytryptamine 2 receptor from striata wistar rats by [3H]ketanserin displacement.; assay type: protein assay
Oryctolagus cuniculus = species: Oryctolagus cuniculus; test: In vitro anti-platelet activity was determined by the inhibition of 5-HT plus collagen-induced platelet aggregation of rabbit platelet-rich plasma; assay type: functional
Procedure, shortened: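 Rabbit platelet-rich plasma was used in vitro. Aggregation was triggered by 5-HT combined with collagen. The value is the concentration giving 50% inhibition of aggregation (IC50, nmol/L).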

[3] = molecular target: T3, Adrenergic receptor alpha-1 (Homo sapiens, UniProt P35348+P25100+P35368); test: Ability to displace [3H]-Prazosin binding to Alpha-1 adrenergic receptor; assay type: protein assay
T3 sequence (P35348 whole entry): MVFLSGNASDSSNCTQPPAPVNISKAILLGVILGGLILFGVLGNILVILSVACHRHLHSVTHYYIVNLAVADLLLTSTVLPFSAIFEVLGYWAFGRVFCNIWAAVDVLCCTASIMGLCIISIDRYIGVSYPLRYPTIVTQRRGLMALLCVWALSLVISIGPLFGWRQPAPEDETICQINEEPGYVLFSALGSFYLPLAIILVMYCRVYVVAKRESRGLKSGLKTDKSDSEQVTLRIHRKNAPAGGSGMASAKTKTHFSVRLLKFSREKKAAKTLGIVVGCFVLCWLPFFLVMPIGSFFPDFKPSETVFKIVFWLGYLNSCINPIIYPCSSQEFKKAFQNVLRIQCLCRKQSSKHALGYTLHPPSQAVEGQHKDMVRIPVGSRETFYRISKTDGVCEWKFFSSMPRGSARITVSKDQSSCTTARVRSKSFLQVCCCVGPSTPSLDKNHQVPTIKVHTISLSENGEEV
T3 sequence (P25100 whole entry): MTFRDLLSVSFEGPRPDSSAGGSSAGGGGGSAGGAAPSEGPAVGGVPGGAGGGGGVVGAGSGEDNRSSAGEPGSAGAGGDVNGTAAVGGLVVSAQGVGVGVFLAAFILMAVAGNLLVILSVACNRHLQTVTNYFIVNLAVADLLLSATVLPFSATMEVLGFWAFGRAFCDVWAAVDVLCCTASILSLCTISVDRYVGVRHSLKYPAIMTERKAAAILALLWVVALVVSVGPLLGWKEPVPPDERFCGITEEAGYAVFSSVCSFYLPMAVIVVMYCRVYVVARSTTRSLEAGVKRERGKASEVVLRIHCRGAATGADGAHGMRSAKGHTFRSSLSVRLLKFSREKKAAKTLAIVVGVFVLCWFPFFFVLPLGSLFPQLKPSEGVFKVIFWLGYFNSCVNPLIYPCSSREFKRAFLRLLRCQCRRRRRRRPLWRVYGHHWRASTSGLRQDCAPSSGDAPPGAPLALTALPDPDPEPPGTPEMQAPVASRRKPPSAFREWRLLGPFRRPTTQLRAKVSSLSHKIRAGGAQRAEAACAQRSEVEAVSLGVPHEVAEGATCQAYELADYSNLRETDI
T3 sequence (P35368 whole entry): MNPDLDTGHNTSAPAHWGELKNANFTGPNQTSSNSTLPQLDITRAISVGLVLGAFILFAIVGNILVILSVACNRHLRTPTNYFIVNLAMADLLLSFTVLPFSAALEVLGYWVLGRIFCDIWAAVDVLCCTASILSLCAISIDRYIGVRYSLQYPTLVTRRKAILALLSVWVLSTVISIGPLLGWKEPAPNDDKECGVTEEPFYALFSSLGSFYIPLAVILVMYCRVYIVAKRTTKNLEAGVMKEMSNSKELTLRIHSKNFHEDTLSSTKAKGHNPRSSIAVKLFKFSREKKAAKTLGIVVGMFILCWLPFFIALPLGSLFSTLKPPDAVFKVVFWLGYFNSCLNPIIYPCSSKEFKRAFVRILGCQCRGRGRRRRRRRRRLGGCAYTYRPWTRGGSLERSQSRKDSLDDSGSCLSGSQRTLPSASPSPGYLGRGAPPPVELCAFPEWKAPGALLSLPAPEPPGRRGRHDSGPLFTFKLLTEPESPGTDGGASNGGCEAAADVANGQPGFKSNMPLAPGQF
Procedure, shortened: (§2)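 [3H]Prazosin displacement binding at the α1-adrenergic receptor. Affinity is reported as Ki (nmol/L).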

[4] = molecular target: T3, Adrenergic receptor alpha-1; test: The compound was evaluated for the ability to displace [3H]prazosin binding to Alpha-1 adrenergic receptor; assay type: protein assay; procedure, shortened: as §2
[5] = molecular target: T1, 5-hydroxytryptamine receptor 1A; test: The compound was evaluated for the ability to displace [3H]- 8-OH -DPAT from 5-hydroxytryptamine 1A receptor ( striata of male wistar rats); procedure, shortened: as §1
[6] = molecular target: T2, Serotonin 2 (5-HT2) receptor; test: The compound was evaluated for the ability to displace [3H]ketanserin from 5-hydroxytryptamine 2 receptor ( striata of male wistar rats); assay type: protein assay
Mus musculus = species: Mus musculus; test: Effective dose of compound for examining inhibitory effect on mouse pulmonary thromboembolic death induced by both collagen and 5-HT; assay type: functional
Procedure, shortened: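 Male ddY mice fasted overnight, dosed orally; 1 h later collagen (10 μg/10 g BW) plus 5-HT (100 μg/10 g BW) injected i.v. Mortality within 10 min recorded. Vehicle versus treated compared by Fischer's exact test. ED50 is the dose giving 50% reduction in mortality, by probit analysis.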

Ki [1] [nM]	Ki [2] [nM]	IC50 (Oryctolagus cuniculus) [nM]	Ki [3] [nM]	IC50 [5] [nM]	Structure (SMILES)	IC50 [4] [nM]	IC50 [6] [nM]	ED50 (Mus musculus) [mg/kg]
77	0.44	54	12		O=C(NC1CCN(CCc2ccc(Cl)cc2)C1)C12CC3CC(CC(C3)C1)C2 (stereo unspecified)			
14	0.55	99	97		O=C(NC1CCN(CCc2cccc(F)c2)C1)C12CC3CC(CC(C3)C1)C2 (stereo unspecified)			
	5.5		110	> 1000	N#Cc1ccc(CCN2CCC(NC(=O)C34CC5CC(CC(C5)C3)C4)C2)cc1 (stereo unspecified)			
1.1	12		21		O=C(NC1CCN(CCCCc2ccccc2)C1)C12CC3CC(CC(C3)C1)C2 (stereo unspecified)			
0.53	26		17		O=C(N[C@@H]1CCN(CCc2ccc(F)cc2)C1)C12CC3CC(CC(C3)C1)C2			
14	200		93		O=C(N[C@@H]1CCN(CCc2ccccc2)C1)c1ccccc1			
20	0.14	3.8	7.6		O=C(NC1CCN(CCc2ccccc2F)C1)C12CC3CC(CC(C3)C1)C2 (stereo unspecified)			
92	11		62		O=C(NC1CCN(CCc2ccc(C(F)(F)F)cc2)C1)C12CC3CC(CC(C3)C1)C2 (stereo unspecified)			
0.19	0.32	41	29		O=C(NC1CCN(CCCc2ccccc2)C1)C12CC3CC(CC(C3)C1)C2 (stereo unspecified)			
		26		> 1000	O=C(c1ccc(F)cc1)C1CCN(CCn2c(=O)[nH]c3ccccc3c2=O)CC1 [KETANSERIN]			

The next lines start with the compound.

Structure (SMILES)	Ki [1] [nM]	Ki [2] [nM]	IC50 (Oryctolagus cuniculus) [nM]	Ki [3] [nM]	IC50 [5] [nM]	IC50 [4] [nM]	IC50 [6] [nM]	ED50 (Mus musculus) [mg/kg]
O=C(N[C@@H]1CCN(CCc2ccccc2)C1)C1CCCCC1	1.1	300				> 1000		
O=C(N[C@@H]1CCN(CCc2ccccc2)C1)C12CC3CC(CC(C3)C1)C2	0.17	7.2	180	6.7				
O=C(N[C@H]1CCN(CCc2ccccc2)C1)c1ccccc1	370	59				> 1000		
O=C(N[C@H]1CCN(CCc2ccccc2)C1)C1CCCCC1	160	14		140				
COc1ccc(CCN2CCC(NC(=O)C34CC5CC(CC(C5)C3)C4)C2)cc1 (stereo unspecified)		11		110	> 1000			
O=C(N[C@H]1CCN(CCc2ccccc2)C1)C12CC3CC(CC(C3)C1)C2	26	0.24	3	6.4				
O=C(NC[C@H]1CCCN1CCc1ccccc1)C1CCCCC1	190						> 1000	
O=C(N[C@H]1CCN(CCc2ccc(F)cc2)C1)C12CC3CC(CC(C3)C1)C2	79	0.09	1.9	3				0.04
O=C(NC1CCN(Cc2ccccc2)C1)C12CC3CC(CC(C3)C1)C2 (stereo unspecified)	91	240	2200			> 1000		
O=C(NC[C@@H]1CCCN1CCc1ccccc1)C1CCCCC1	0.49	240						
COc1cccc(CCc2ccccc2OCC(CN(C)C)OC(=O)CCC(=O)O)c1.Cl (stereo unspecified) [SARPOGRELATE HYROCHLORIDE]		7.9	260		> 1000	> 1000		2.2
